Data: ChEMBL document CHEMBL2440089, “CoMFA studies and in vitro evaluation of some 3-substituted benzylthio quinolinium salts as anticryptococcal agents” (Bioorg Med Chem, 2013)
pIC50: −log10 of the molar value.

Key:
Vero [1] = test: Cytotoxicity against african green monkey Vero cells after 48 hrs by Neutral Red dye assay; type: cell-based; conditions: chlorocebus sabaeus
Method in brief: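 Kidney […] (VERO) cells were seeded at 25,000 cells/well and incubated for 24 h, then exposed to samples for 48 h. Viable cells were counted by Neutral Red dye uptake. IC50 was taken from growth-inhibition versus concentration curves. Doxorubicin served as the positive control and DMSO as the vehicle control.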

Cryptococcus neoformans = test: Antifungal activity against Cryptococcus neoformans ATCC 90113 by CLSI method; type: functional, organism-based; conditions: for pIC50: read-out: IC50; for IC50: read-out: pIC50 (converted)
Method in brief: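 Test samples in DMSO were serially diluted in saline and run in duplicate in Sabouraud dextrose broth, with final concentrations starting at 20 μg/mL. Absorbance at 530 nm was read before and after incubation. Each plate carried growth, solvent and media-blank controls, with amphotericin B as the drug control. IC50 (50% inhibition relative to controls) was obtained by curve fitting.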

Vero [2] = test: Cytotoxicity against african green monkey Vero cells at 10 ug/ml after 48 hrs by Neutral Red dye assay; type: cell-based; conditions: chlorocebus sabaeus

| SMILES | Activity (Vero [1]) [µM] | pIC50 (Cryptococcus neoformans) | IC50 (Cryptococcus neoformans) [nM] | Activity (Vero [2]) |
| --- | --- | --- | --- | --- |
| [I-].c1ccc(Sc2cc3ccccc3[n+](CCCCCC3CCCCC3)c2)cc1 | 8.89 |  |  |  |
| Fc1cccc(Sc2cc3ccccc3[n+](CCCCCC3CCCCC3)c2)c1.[I-] | 1.23 | 4.88 | 13200 |  |
| COc1cccc(Sc2cc3ccccc3[n+](CCCCCC3CCCCC3)c2)c1.[I-] | 8.22 | 4.73 | 18500 |  |
| Cc1ccccc1Sc1cc2ccccc2[n+](CCCCCC2CCCCC2)c1.[I-] | 7.53 |  |  |  |
| Cc1cccc(Sc2cc3ccccc3[n+](CCCCCC3CCCCC3)c2)c1.[I-] | 6.96 |  |  |  |
| Cc1ccc(Sc2cc3ccccc3[n+](CCCCCC3CCCCC3)c2)cc1.[I-] | 5.27 |  |  |  |
| Oc1ccccc1Sc1cc2ccccc2[n+](CCCCCC2CCCCC2)c1.[I-] | 17.4 |  |  |  |
| Oc1cccc(Sc2cc3ccccc3[n+](CCCCCC3CCCCC3)c2)c1.[I-] |  | 5.63 | 2340 | Non-toxic |
| Oc1ccc(Sc2cc3ccccc3[n+](CCCCCC3CCCCC3)c2)cc1.[I-] |  |  |  | Non-toxic |
| FC(F)(F)c1ccccc1Sc1cc2ccccc2[n+](CCCCCC2CCCCC2)c1.[I-] |  | 5.43 | 3740 | Non-toxic |
| FC(F)(F)c1cccc(Sc2cc3ccccc3[n+](CCCCCC3CCCCC3)c2)c1.[I-] |  |  |  | Non-toxic |
| FC(F)(F)c1ccc(Sc2cc3ccccc3[n+](CCCCCC3CCCCC3)c2)cc1.[I-] |  |  |  | Non-toxic |
| COc1ccc(Sc2cc3ccccc3[n+](CCCCCC3CCCCC3)c2)cc1.[I-] | 7.67 | 6.14 | 731 |  |
| [I-].c1ccc(CSc2cc3ccccc3[n+](CCCCCC3CCCCC3)c2)cc1 |  | 6.52 | 301 | Non-toxic |
| Clc1ccccc1CSc1cc2ccccc2[n+](CCCCCC2CCCCC2)c1.[I-] |  | 5.87 | 1350 | Non-toxic |
| Clc1ccc(CSc2cc3ccccc3[n+](CCCCCC3CCCCC3)c2)cc1.[I-] | 2.3 | 7.06 | 88.3 |  |
| Cc1cccc(CSc2cc3ccccc3[n+](CCCCCC3CCCCC3)c2)c1.[I-] | 4.95 | 6.11 | 769 |  |
| Cc1ccc(CSc2cc3ccccc3[n+](CCCCCC3CCCCC3)c2)cc1.[I-] | 6.78 | 6.34 | 458 |  |
| FC(F)(F)c1ccc(CSc2cc3ccccc3[n+](CCCCCC3CCCCC3)c2)cc1.[I-] | 7.94 | 6.38 | 417 |  |

| SMILES | Activity (Vero [1]) [µM] | pIC50 (Cryptococcus neoformans) | IC50 (Cryptococcus neoformans) [nM] | Activity (Vero [2]) |
| --- | --- | --- | --- | --- |
| [I-].[O-][S+](c1ccc(F)cc1)c1cc2ccccc2[n+](CCCCCc2ccccc2)c1 (stereo not given) |  | 4.56 | 27500 | Non-toxic |
| [I-].[O-][S+](c1cccc(C(F)(F)F)c1)c1cc2ccccc2[n+](CCCCCc2ccccc2)c1 (stereo not given) |  | 4.96 | 10900 | Non-toxic |
| [I-].[O-][S+](c1cc2ccccc2[n+](CCCCCc2ccccc2)c1)c1ccccc1C(F)(F)F (stereo not given) |  | 5.03 | 9250 | Non-toxic |
| [I-].[O-][S+](c1cc2ccccc2[n+](CCCCCc2ccccc2)c1)c1ccccc1Br (stereo not given) |  | 5.04 | 9080 | Non-toxic |
| [I-].[O-][S+](c1ccc(Br)cc1)c1cc2ccccc2[n+](CCCCCc2ccccc2)c1 (stereo not given) |  | 4.83 |  | Non-toxic |
| [I-].[O-][S+](c1ccc(C(F)(F)F)cc1)c1cc2ccccc2[n+](CCCCCc2ccccc2)c1 (stereo not given) | 21.4 | 5.00 |  |  |
| Oc1ccc(CSc2cc3ccccc3[n+](CCCCCC3CCCCC3)c2)cc1.[I-] |  | 5.04 | 9040 | Non-toxic |
| CC(C)(C)c1ccc(CSc2cc3ccccc3[n+](CCCCCC3CCCCC3)c2)cc1.[I-] |  | 6.05 | 883 | Non-toxic |
| Fc1ccccc1CSc1cc2ccccc2[n+](CCCCCC2CCCCC2)c1.[I-] |  | 6.02 | 948 | Non-toxic |
| Fc1cccc(CSc2cc3ccccc3[n+](CCCCCC3CCCCC3)c2)c1.[I-] |  | 6.15 | 711 | Non-toxic |
| Fc1ccc(CSc2cc3ccccc3[n+](CCCCCC3CCCCC3)c2)cc1.[I-] |  | 6.17 | 678 | Non-toxic |
| COc1ccccc1CSc1cc2ccccc2[n+](CCCCCC2CCCCC2)c1.[I-] |  | 6.21 | 624 | Non-toxic |
| COc1cccc(CSc2cc3ccccc3[n+](CCCCCC3CCCCC3)c2)c1.[I-] |  | 6.22 | 607 | Non-toxic |
| COc1ccc(CSc2cc3ccccc3[n+](CCCCCC3CCCCC3)c2)cc1.[I-] |  | 5.67 | 2150 | Non-toxic |
| Brc1ccccc1CSc1cc2ccccc2[n+](CCCCCC2CCCCC2)c1.[I-] |  | 5.95 | 1130 | Non-toxic |
| Brc1cccc(CSc2cc3ccccc3[n+](CCCCCC3CCCCC3)c2)c1.[I-] |  | 6.44 | 361 | Non-toxic |
| Brc1ccc(CSc2cc3ccccc3[n+](CCCCCC3CCCCC3)c2)cc1.[I-] |  | 6.43 | 370 | Non-toxic |
| C[C@@H]1[C@H](O)[C@@H](C)/C=C/C=C/C=C/C=C/C=C/C=C/C=C/[C@H](O[C@@H]2O[C@H](C)[C@@H](O)[C@H](N)[C@@H]2O)C[C@@H]2O[C@](O)(C[C@@H](O)C[C@@H](O)[C@H](O)CC[C@@H](O)C[C@@H](O)CC(=O)O[C@H]1C)C[C@H](O)[C@H]2C(=O)O [AMPHOTERICIN B] | 7.03 | 6.37 |  |  |
| C[n+]1c2ccccc2cc2[n-]c3ccccc3c21 [CRYPTOLEPINE] | 8.88 | 4.36 | 43300 |  |
